# Reference: ChEMBL document CHEMBL3407478, “Development of a series of aryl pyrimidine kynurenine monooxygenase inhibitors as potential therapeutic agents for the treatment of Huntington's disease” (J Med Chem, 2015)
# What was measured:
# [1] = Half life in Sprague-Dawley rat brain at 12 mg equivalents/kg, po; type: ADME, tissue-based
# [2] = Tmax in Sprague-Dawley rat liver at 10 mg equivalents/kg, po after 0.25 to 12 hrs; type: ADME, organism-based
# Procedure, shortened: (§1)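 Fed male Sprague-Dawley rats given a single oral dose of 10 mg equiv/kg as 2 mg equiv/mL in 10% hydroxypropyl-β-cyclodextrin. Plasma, CSF, kidney, liver, and cortex and striatum from nonperfused brains sampled from 0.25 to 12 h.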
# [3] = Tmax in Sprague-Dawley rat brain at 6.2 mg equivalents/kg, iv; type: ADME, tissue-based
# Procedure, shortened: (§2)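 Nonfasted male Sprague-Dawley rats (300−370 g). Single iv tail-vein dose of 6.2 mg equiv/kg (1.24 mg equiv/mL in DMSO:PEG400:water 10:40:50) or oral gavage of 12 mg equiv/kg (1.20 mg equiv/mL in 10% hydroxypropyl-β-cyclodextrin). Terminal bleeds under isoflurane (N = 3) at 0.083−24 h; heparin plasma; tissues snap-frozen.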
# [4] = MRT in Sprague-Dawley rat plasma at 6.2 mg equivalents/kg, iv; type: ADME, cell-free; procedure, shortened: as §2
# [5] = Tmax in Sprague-Dawley rat plasma at 12 mg equivalents/kg, po; type: ADME, cell-free; procedure, shortened: as §2
# Kidney [6] = assay: Dose normalized Cmax in Sprague-Dawley rat kidney at 10 mg equivalents/kg, po after 0.25 to 12 hrs; type: ADME, organism-based; conditions: in vivo
# Procedure, shortened: (§3)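 Male Sprague-Dawley rats given a single oral dose of 10 mg equiv/kg as a 2 mg equiv/mL solution in 10% hydroxypropyl-β-cyclodextrin. Plasma, liver, kidney, cortex, striatum and CSF levels were measured from 0.25 to 12 h. Brain tissue was taken from nonperfused brains. CSF AUCN covers 0–8 h because the elimination phase was undefined.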
# Brain [7] = assay: Dose normalized AUC (0 to infinity) in BCRP knock out FVB/N mouse brain at 5 mg equivalents/kg, iv by LC-MS/MS analysis; type: ADME, organism-based; conditions: in vivo
# Procedure, shortened: (§4)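 Male mice given a single 5 mg equiv/kg iv bolus: FVB wild type, Bcrp(−/−), Mdr1a/b(−/−) and Mdr1a/b(−/−)/Bcrp(−/−). Brain and plasma concentration–time profiles were used to derive dose-normalized AUC (0–infinity).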
# [8] = Tmax in Sprague-Dawley rat CSF at 10 mg equivalents/kg, po after 0.25 to 12 hrs; type: ADME, organism-based, Cerebrospinal fluid; procedure, shortened: as §1
# Plasma [9] = assay: Dose normalized AUC (0 to infinity) in BCRP and MDR1a knock out FVB/N mouse plasma at 5 mg equivalents/kg, iv by LC-MS/MS analysis; type: ADME, organism-based; conditions: in vivo; procedure, shortened: as §4
# Plasma [10] = assay: Dose normalized AUC (0 to infinity) in wild-type FVB/N mouse plasma at 5 mg equivalents/kg, iv by LC-MS/MS analysis; type: ADME, organism-based; conditions: in vivo; procedure, shortened: as §4
# [11] = molecular target: Kynurenine 3-monooxygenase (Homo sapiens, UniProt O15229); assay: Inhibition of KMO in human PBMC
# [12] = Lipophilicity, log P of the compound at pH 7; type: physicochemical; conditions: buffer
# Cortex = assay: Dose normalized AUC (0 to infinity) in Sprague-Dawley rat cortex at 10 mg equivalents/kg, po after 0.25 to 12 hrs; type: ADME, organism-based; conditions: in vivo; procedure, shortened: as §3
# [13] = molecular target: Kynurenine 3-monooxygenase (Rattus norvegicus, UniProt O88867); assay: Inhibition of rat KMO assessed as conversion of kynurenine to 3-hydroxykynurenine by LC-MS/MS analysis
# Procedure, shortened: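 Mitochondrial fractions from mouse or rat liver tissue used as KMO source. Conversion of kynurenine to 3-hydroxykynurenine quantified by LC-MS/MS; IC50 averaged from triplicate tests.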
# Kidney [14] = assay: Dose normalized AUC (0 to infinity) in Sprague-Dawley rat kidney at 10 mg equivalents/kg, po after 0.25 to 12 hrs; type: ADME, organism-based; conditions: in vivo; procedure, shortened: as §3
# [15] = Fraction unbound in rat plasma; type: ADME, cell-free
# Rattus norvegicus [16] = assay: Inhibition of KMO in po dosed Sprague-Dawley rat plasma assessed as reduction in quinolinic acid plasma level by LC-MS/MS analysis
# Brain [17] = assay: Dose normalized AUC (0 to infinity) in MDR1a knock out FVB/N mouse brain at 5 mg equivalents/kg, iv by LC-MS/MS analysis; type: ADME, organism-based; conditions: in vivo; procedure, shortened: as §4
# Rattus norvegicus [18] = assay: Inhibition of KMO in Sprague-Dawley rat brain assessed as time duration for elevation in kynurenine plasma level at 10 mg/kg, po by […] analysis; type: functional
# [19] = Tmax in Sprague-Dawley rat kidney at 10 mg equivalents/kg, po after 0.25 to 12 hrs; type: ADME, organism-based; procedure, shortened: as §1
# Plasma [20] = assay: Dose normalized AUC (0 to infinity) in Sprague-Dawley rat plasma at 10 mg equivalents/kg, po after 0.25 to 12 hrs; type: ADME, organism-based; conditions: in vivo; procedure, shortened: as §3
# Rattus norvegicus [21] = assay: Inhibition of KMO in Sprague-Dawley rat striatum brain microdialysate assessed as time duration for elevation in kynurenic acid level at 10 mg/kg, po by […] analysis; type: functional
# Procedure, shortened: (§5)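 Freely moving Sprague-Dawley rats given 10 mg/kg po, with a microdialysis probe implanted in the striatum. Dialysate was sampled over 0–240 min for free compound and for KYN, KYNA, AA and 3-HK, quantified by LC-MS/MS. Metabolite changes were compared with t = 0 min by 2-way ANOVA.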
# [22] = Half life in Sprague-Dawley rat brain at 6.2 mg equivalents/kg, iv; type: ADME, tissue-based
# [23] = Half life at steady state in Sprague-Dawley rat plasma at 6.2 mg equivalents/kg, iv; type: ADME, cell-free
# [24] = Aqueous solubility of the compound; type: physicochemical
# [25] = Tmax in Sprague-Dawley rat cortex at 10 mg equivalents/kg, po after 0.25 to 12 hrs; type: ADME, organism-based; procedure, shortened: as §1
# Striatum = assay: Dose normalized Cmax in Sprague-Dawley rat striatum at 10 mg equivalents/kg, po after 0.25 to 12 hrs; type: ADME, organism-based; conditions: in vivo; procedure, shortened: as §3
# Rattus norvegicus [26] = assay: Inhibition of KMO in Sprague-Dawley rat brain assessed as time duration for elevation in kynurenic acid plasma level at 10 mg/kg, po by […] analysis; type: functional
# Brain [27] = assay: Dose normalized AUC (0 to infinity) in BCRP and MDR1a knock out FVB/N mouse brain at 5 mg equivalents/kg, iv by LC-MS/MS analysis; type: ADME, organism-based; conditions: in vivo; procedure, shortened: as §4
# Rattus norvegicus [28] = assay: Inhibition of KMO in Sprague-Dawley rat striatum brain microdialysate assessed as time duration for elevation in 3-hydroxykynurenice acid level by 2-fold at 10 mg/kg, po by […] analysis; type: functional; procedure, shortened: as §5
# [29] = Half life in Sprague-Dawley rat kidney at 10 mg equivalents/kg, po after 0.25 to 12 hrs; type: ADME, organism-based; procedure, shortened: as §3
# Plasma [30] = assay: Dose normalized AUC (0 to infinity) in Sprague-Dawley rat plasma at 6.2 mg equivalents/kg, iv; type: ADME, cell-free
# Rattus norvegicus [31] = assay: Inhibition of KMO in po dosed Sprague-Dawley rat plasma assessed as elevation in kynurenic acid plasma level by […] analysis; type: functional, organism-based
# [32] = Tmax in Sprague-Dawley rat brain at 12 mg equivalents/kg, po; type: ADME, tissue-based; procedure, shortened: as §2
# Cerebrospinal fluid = assay: Dose normalized AUC (0 to infinity) in Sprague-Dawley rat CSF at 10 mg equivalents/kg, po after 0 to 8 hrs; type: ADME, organism-based; conditions: in vivo; procedure, shortened: as §3
# [33] = Clearance in Sprague-Dawley rat plasma at 6.2 mg equivalents/kg, iv; type: ADME, cell-free
# [34] = Half life in Sprague-Dawley rat liver at 10 mg equivalents/kg, po after 0.25 to 12 hrs; type: ADME, organism-based; procedure, shortened: as §3
# Chain of Kynurenine 3-monooxygenase (Homo sapiens, UniProt O15229) (O15229 whole entry): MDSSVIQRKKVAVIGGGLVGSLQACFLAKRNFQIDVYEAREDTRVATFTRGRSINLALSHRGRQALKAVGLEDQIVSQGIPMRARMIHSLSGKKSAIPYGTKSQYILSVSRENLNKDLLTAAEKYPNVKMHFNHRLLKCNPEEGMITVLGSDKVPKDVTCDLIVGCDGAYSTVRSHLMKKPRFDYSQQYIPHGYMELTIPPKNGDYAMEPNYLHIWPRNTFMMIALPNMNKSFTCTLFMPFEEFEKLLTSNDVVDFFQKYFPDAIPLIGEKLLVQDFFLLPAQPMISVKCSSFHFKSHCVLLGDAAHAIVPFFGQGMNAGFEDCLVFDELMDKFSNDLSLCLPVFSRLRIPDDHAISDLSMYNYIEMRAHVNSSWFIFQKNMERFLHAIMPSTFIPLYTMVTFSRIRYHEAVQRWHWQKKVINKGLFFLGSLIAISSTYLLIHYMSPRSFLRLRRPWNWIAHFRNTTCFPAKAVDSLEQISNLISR
# Chain of Kynurenine 3-monooxygenase (Rattus norvegicus, UniProt O88867) (O88867 whole entry): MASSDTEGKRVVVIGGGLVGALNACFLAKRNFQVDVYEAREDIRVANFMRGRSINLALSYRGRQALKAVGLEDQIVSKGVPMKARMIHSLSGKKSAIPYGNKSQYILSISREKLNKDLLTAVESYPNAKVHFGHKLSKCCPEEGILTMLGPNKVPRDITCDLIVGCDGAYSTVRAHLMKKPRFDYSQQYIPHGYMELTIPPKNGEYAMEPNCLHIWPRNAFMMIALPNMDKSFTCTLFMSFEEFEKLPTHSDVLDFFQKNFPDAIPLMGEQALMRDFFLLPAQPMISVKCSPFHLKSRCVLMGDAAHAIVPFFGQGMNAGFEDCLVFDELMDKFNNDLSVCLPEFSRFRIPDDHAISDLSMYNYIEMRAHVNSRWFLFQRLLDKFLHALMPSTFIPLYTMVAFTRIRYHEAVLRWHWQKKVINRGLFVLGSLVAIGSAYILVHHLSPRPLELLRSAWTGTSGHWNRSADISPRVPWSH
compound,measurement,setting,value
O=C(O)c1cc(-c2ccc(OC3CC3)c(Cl)c2)ncn1,half-life,[1],1.7 h
same,Tmax,[2],0.5 h
same,Tmax,[3],4.98 min
same,MRT,[4],1.1 h
same,Tmax,[5],1 h
same,Cmax/dose,Kidney [6],26 µM·kg/mg
same,AUC/dose,Brain [7],0.17 µM·kg·h/mg
same,Tmax,[8],0.5 h
same,AUC/dose,Plasma [9],3.6 µM·kg·h/mg
same,AUC/dose,Plasma [10],3.1 µM·kg·h/mg
same,IC50,[11],82 nM
same,logD,[12],0.9
same,AUC/dose,Cortex,0.056 µM·kg·h/mg
same,IC50,[13],4 nM
same,AUC/dose,Kidney [14],70 µM·kg·h/mg
same,fraction unbound,[15],0.05
same,inhibition,Rattus norvegicus [16],Dose-dependent effect
same,AUC/dose,Brain [17],0.073 µM·kg·h/mg
same,Time,Rattus norvegicus [18],>=4 hr
same,Tmax,[19],0.5 h
same,AUC/dose,Plasma [20],5.3 µM·kg·h/mg
same,Time,Rattus norvegicus [21],60 min
same,half-life,[22],0.7 h
same,half-life,[23],1.8 h
same,solubility,[24],> 1000 µg/mL
same,Tmax,[25],0.5 h
same,Cmax/dose,Striatum,0.047 µM·kg/mg
same,Time,Rattus norvegicus [26],>=4 hr
same,AUC/dose,Brain [27],0.23 µM·kg·h/mg
same,Time,Rattus norvegicus [28],160 min
same,half-life,[29],2 h
same,AUC/dose,Plasma [30],12 µM·kg·h/mg
same,inhibition,Rattus norvegicus [31],Dose-dependent effect
same,Tmax,[32],1 h
same,AUC/dose,Cerebrospinal fluid,0.014 µM·kg·h/mg
same,clearance,[33],4.83 mL/min/kg
same,half-life,[34],2.5 h
